Results as given in ChEMBL document CHEMBL4359870, “Identification of a new family of pyrazolo[3,4-d]pyrimidine derivatives as multitarget Fyn-Blk-Lyn inhibitors active on B- and T-lymphoma cell lines” (Eur J Med Chem, 2019).
≈ marks a conversion by molar mass, not a printed value. Calls of active or inactive are those of the source. No cut-off for these calls is given here.

Assays:
[1] = biological target: Tyrosine-protein kinase Fyn (Homo sapiens, UniProt P06241); experiment: Inhibition of recombinant full length N-terminal His6 tagged human FYN expressed in baculovirus infected sf21 cells using KVEKIGEGTYGVVYK as substrate in presence of [gamma33P]ATP by scintillation counting method
How it was run: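 Fyn radiometric assay with 250 µM Src-peptide, 100 µM ATP plus γ-33P ATP, 0.00087% NP-40, 10-50 ng enzyme, 10% DMSO, 30 °C for 10 min. ID50 taken from velocity fits. Ki derived assuming ATP-competitive binding, with ATP Km 102 µM.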

Farage = experiment: Antiproliferative activity against human Farage cells assessed as reduction in cell viability after 72 hrs by MTT assay
[2] = Apparent permeability of compound at 500 uM after 5 hrs by UV/LC-MS analysis based GI-PAMPA assay; type: ADME
How it was run: (§1)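 GI-PAMPA run with donor compound at 500 µM final, diluted from 1 mM DMSO into pH 7.4 25.0 mM phosphate buffer. Filter coated with 1% (w/v) phosphatidylcholine in dodecane. Acceptor was 50% v/v DMSO/phosphate buffer. Incubated 5 h at r.t. with gentle shaking. Donor and acceptor wells quantified by UV/LC-MS peak area. Papp and membrane retention calculated by equation, in triplicate.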

HH = experiment: Antiproliferative activity against human HH cells assessed as reduction in cell viability after 72 hrs by MTT assay
[3] = biological target: Tyrosine-protein kinase Lyn (Homo sapiens, UniProt P07948); experiment: Inhibition of LYN (unknown origin) using KVEKIGEGTYGVVYK as substrate in presence of [gamma33P]ATP as substrate in presence of [gamma33P]ATP by scintillation counting method
How it was run: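 Lyn radiometric assay with 200 µM Src-peptide, 40 µM ATP plus γ-33P ATP, 0.0013% NP-40, 10-50 ng enzyme, 10% DMSO, 30 °C for 10 min. ID50 taken from velocity fits. Ki derived assuming ATP-competitive binding, with ATP Km 39.9 µM.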

[4] = Aqueous solubility of compound at 1 mg after 24 hrs by LC-MS/MS analysis; type: physicochemical; details: water
How it was run: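 Solid compound (1 mg) shaken in 1 mL water at 20 °C for 24 h, then filtered through 0.45 µm nylon. Dissolved concentration measured by LC-MS-MS against a methanol calibration curve, in triplicate. Mean of at least three experiments.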

H9 = experiment: Antiproliferative activity against human H9 cells assessed as reduction in cell viability after 72 hrs by MTT assay; details: H9, 72 h
[5] = Metabolic stability in human liver microsomes assessed as compound remaining at 50 uM after 1 hr by UV/LC-MS analysis relative to control; type: ADME, Microsome; details: read-out: Stability
How it was run: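 Human liver microsomes at 0.2 mg/mL with NADPH regenerating system, compound at 50 µM in pH 7.4 25 mM phosphate buffer, 37 °C for 1 h. Quenched with acetonitrile, then supernatant dried and taken up in methanol. Unmetabolized percentage measured by UV/LC-MS. Mean of at least three experiments.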

FEPD [6] = experiment: Antiproliferative activity against human FEPD cells assessed as reduction in cell viability after 72 hrs by MTT assay
HuT78 [7] = experiment: Antiproliferative activity against human HUT78 cells assessed as reduction in cell viability after 72 hrs by MTT assay; details: HuT78, 72 h
SU-DHL-8 [8] = experiment: Antiproliferative activity against human SUDHL8 cells assessed as reduction in cell viability after 72 hrs by MTT assay; details: SU-DHL-8, 72 h
DOHH-2 = experiment: Antiproliferative activity against human DOHH2 cells assessed as reduction in cell viability after 72 hrs by MTT assay; details: DOHH-2, 72 h
[9] = biological target: Tyrosine-protein kinase Blk (Homo sapiens, UniProt P51451); experiment: Inhibition of BLK (unknown origin) using KVEKIGEGTYGVVYK as substrate in presence of [gamma33P]ATP as substrate in presence of [gamma33P]ATP by scintillation counting method
[10] = Membrane retention of compound at 500 uM after 5 hrs by UV/LC-MS analysis based GI-PAMPA assay relative to control; type: ADME; how it was run: as §1
SU-DHL-6 = experiment: Antiproliferative activity against human SUDHL6 cells assessed as reduction in cell viability after 72 hrs by MTT assay; details: SU-DHL-6, 72 h
FEPD [11] = experiment: Induction of cell cycle arrest in human FEPD cells assessed as accumulation at sub-G0 phase at 5 to 10 uM after 72 hrs by 7AAD staining based assay; type: functional
HuT78 [12] = experiment: Induction of cell cycle arrest in human HUT78 cells assessed as accumulation at sub-G0 phase at 5 to 10 uM after 72 hrs by 7AAD staining based assay; type: functional
SU-DHL-8 [13] = experiment: Induction of cell cycle arrest in human SUDHL8 cells assessed as accumulation at sub-G0 phase at 5 to 10 uM after 72 hrs by 7AAD staining based assay; type: functional

Chain of Tyrosine-protein kinase Lyn (P07948 whole entry): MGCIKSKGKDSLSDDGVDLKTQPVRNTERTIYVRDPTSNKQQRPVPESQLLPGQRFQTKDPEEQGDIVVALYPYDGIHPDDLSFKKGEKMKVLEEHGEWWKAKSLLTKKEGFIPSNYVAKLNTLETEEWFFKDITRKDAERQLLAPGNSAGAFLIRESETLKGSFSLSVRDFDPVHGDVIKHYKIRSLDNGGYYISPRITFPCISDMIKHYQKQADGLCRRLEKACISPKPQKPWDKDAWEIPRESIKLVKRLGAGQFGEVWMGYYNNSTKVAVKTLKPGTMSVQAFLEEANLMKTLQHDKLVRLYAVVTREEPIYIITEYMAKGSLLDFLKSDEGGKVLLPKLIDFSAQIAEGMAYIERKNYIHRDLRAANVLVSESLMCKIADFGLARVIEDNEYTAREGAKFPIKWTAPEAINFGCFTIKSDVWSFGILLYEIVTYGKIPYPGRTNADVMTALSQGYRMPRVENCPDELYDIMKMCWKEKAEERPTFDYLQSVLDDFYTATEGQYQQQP
Chain of Tyrosine-protein kinase Fyn (P06241 whole entry): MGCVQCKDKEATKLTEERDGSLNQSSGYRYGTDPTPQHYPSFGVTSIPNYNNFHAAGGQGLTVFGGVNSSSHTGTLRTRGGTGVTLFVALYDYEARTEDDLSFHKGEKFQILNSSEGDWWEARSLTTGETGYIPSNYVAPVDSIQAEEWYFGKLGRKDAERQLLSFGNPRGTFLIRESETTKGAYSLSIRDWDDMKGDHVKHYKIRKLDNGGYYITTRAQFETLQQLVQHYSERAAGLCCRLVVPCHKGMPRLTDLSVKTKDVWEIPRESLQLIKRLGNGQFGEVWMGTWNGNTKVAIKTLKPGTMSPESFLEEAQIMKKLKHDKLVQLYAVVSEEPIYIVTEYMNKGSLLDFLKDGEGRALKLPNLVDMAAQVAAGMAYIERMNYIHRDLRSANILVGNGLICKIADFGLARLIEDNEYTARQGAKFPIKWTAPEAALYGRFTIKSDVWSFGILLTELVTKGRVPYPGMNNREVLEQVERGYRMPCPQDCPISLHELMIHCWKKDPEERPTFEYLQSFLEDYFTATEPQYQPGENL
Chain of Tyrosine-protein kinase Blk (P51451 whole entry): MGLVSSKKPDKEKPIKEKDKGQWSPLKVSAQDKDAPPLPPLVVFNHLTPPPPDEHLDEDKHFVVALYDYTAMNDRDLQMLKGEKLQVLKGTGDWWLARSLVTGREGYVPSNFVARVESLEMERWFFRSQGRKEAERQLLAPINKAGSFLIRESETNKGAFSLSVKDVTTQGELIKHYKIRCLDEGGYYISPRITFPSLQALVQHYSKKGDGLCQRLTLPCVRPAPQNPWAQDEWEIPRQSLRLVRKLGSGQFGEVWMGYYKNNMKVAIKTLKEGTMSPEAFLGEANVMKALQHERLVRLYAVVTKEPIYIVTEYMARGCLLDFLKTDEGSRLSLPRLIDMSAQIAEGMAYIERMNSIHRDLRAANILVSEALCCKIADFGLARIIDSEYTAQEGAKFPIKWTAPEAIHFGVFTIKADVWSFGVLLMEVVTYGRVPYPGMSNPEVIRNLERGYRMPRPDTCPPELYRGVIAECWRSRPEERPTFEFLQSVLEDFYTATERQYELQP

Ki [1] [µM] | Papp at 5 h, 500 µM [2] [×10⁻⁶ cm/s] | Ki [3] [µM] | solubility at 24 h [4] [µg/mL] | remaining at 1 h, 50 µM [5] [%] | IC50 (SU-DHL-8 [8]) [µM] | Ki [9] [µM] | R% [10] [%] | IC50 (SU-DHL-6) [µM] | Compound | IC50 (Farage) [µM] | IC50 (HH) [µM] | IC50 (H9) [µM] | IC50 (FEPD [6]) [µM] | IC50 (HuT78 [7]) [µM] | IC50 (DOHH-2) [µM] | Activity (FEPD [11]) | Activity (HuT78 [12]) | Activity (SU-DHL-8 [13])
0.16 | 9.95 | 0.19 | 0.01 (≈ 0.026 µM) | 85.2 | 8.87 | 0.19 | 70.4 | 21.5 | Nc1ncnc2c1c(-c1ccc(Cl)cc1)nn2CC(Cl)c1ccccc1 (stereo not drawn) | 14.9 | 13.9 | 13.6 | 15.8 | > 100 | 11.4 |  |  | 
 |  |  |  |  | 12.1 |  |  | 23.4 | Cc1ccc(-c2nn(CC(Cl)c3ccccc3)c3ncnc(N)c23)cc1 (stereo not drawn) | 19.2 | 14.8 | > 100 | > 100 | 11.1 | 11.8 |  |  | 
 |  |  |  |  | 37 |  |  | > 100 | Cc1ccc(-c2nn(CCc3ccccc3)c3ncnc(N)c23)cc1 | 16 | 17.3 | > 100 | 21.5 | > 100 | 9.74 |  |  | 
 |  |  |  |  | 36 |  |  | > 100 | Nc1ncnc2c1c(-c1ccc(Cl)cc1)nn2CCc1ccccc1 | 18.6 | 18.2 | > 100 | 31.1 | > 100 | 11.8 |  |  | 
 |  |  |  |  | 18.4 |  |  | > 100 | Nc1ncnc2c1c(-c1ccccc1Cl)nn2CC(Cl)c1ccccc1 (racemic) | 51.5 | > 100 | 38.9 | 38.9 | > 100 | 26.6 |  |  | 
 |  |  |  |  | 11.8 |  |  | 45.6 | Nc1ncnc2c1c(-c1ccc(Br)cc1)nn2CC(Cl)c1ccccc1 (racemic) | 13.6 | 12.4 | 21.7 | 21.7 | 21.1 | 11 |  |  | 
 |  |  |  |  | 13.7 |  |  | > 100 | Nc1ncnc2c1c(-c1cccc(Cl)c1)nn2CC(Cl)c1ccccc1 (racemic) | 30.9 | 43.1 | 22.1 | 24.9 | > 100 | 27.4 |  |  | 
 |  |  |  |  | 11.5 |  |  | 13.2 | Nc1ncnc2c1c(-c1ccc(I)cc1)nn2CC(Cl)c1ccccc1 (racemic) | 12.6 | 5.24 | 11.6 | 20.5 | 12 | 3.68 |  |  | 
0.12 | 10.8 | 0.19 | 0.09 (≈ 0.237 µM) | 85 | 6.14 |  | 15.2 | 9.29 | Nc1ncnc2c1c(-c1ccc(CO)cc1)nn2CC(Cl)c1ccccc1 (racemic) | 7.02 | 2.4 | 3.42 | 10.8 | 4.5 | 2.44 | Active | Active | Active
 |  |  |  |  | 17.5 |  |  | 29.7 | CCc1ccc(-c2nn(CC(Cl)c3ccccc3)c3ncnc(N)c23)cc1 (racemic) | 22.7 | 21.1 | 24.2 | 21.5 | 58 | 21.2 |  |  | 
 |  |  |  |  | 27.2 |  |  | 34.2 | Nc1ncnc2c1c(-c1ccc(CO)cc1)nn2CC(O)c1ccccc1 (racemic) | 27 | 17.3 | 22.3 | 26.5 | > 100 | 12.1 |  |  | 
 |  |  |  |  | 12.1 |  |  | 22.9 | CC(Cn1nc(-c2ccc(F)cc2)c2c(N)ncnc21)c1ccccc1 (racemic) | 22.8 | 11.8 | 18.8 | > 100 | > 100 | 21.3 |  |  | 
 |  |  |  |  | > 100 |  |  | > 100 | CC(Cn1nc(-c2ccc([N+](=O)[O-])cc2)c2c(N)ncnc21)c1ccccc1 (racemic) | > 100 | > 100 | > 100 | > 100 | > 100 | > 100 |  |  | 
 |  |  |  |  | 6.72 |  |  | 31.1 | CCCc1ccc(-c2nn(CC(Cl)c3ccccc3)c3ncnc(N)c23)cc1 (racemic) | 29.4 | 48.5 | 4.74 | 29.2 | 9.9 | 4.38 |  |  | 
